Active and inactive are the calls of the source. No cut-off for these calls is given here.
Experiments:
Acetylcholinesterase [1] = target: Acetylcholinesterase (Electrophorus electricus, UniProt O42275); experiment: Inhibition of electrophorus electricus AChE
Cholinesterase [2] = target: T1, Cholinesterase (Equus caballus, UniProt P81908); experiment: Inhibition of equine serum BuChE after 15 mins
Cholinesterase [3] = target: T1, Cholinesterase; experiment: Inhibition of equine serum BuChE
Cholinesterase [4] = target: T1, Cholinesterase; experiment: Reversible competitive inhibition of equine BuChE by Lineweaver-burk plot analysis
[5] = Toxicity against Artemia salina larvae assessed as larval mortality at 1000 ug/mL after 24 hrs relative to control; format: organism-based; details: in vivo, at 1000 µg/mL
[6] = Acute oral toxicity in Swiss mouse by OECD up and down test guideline method; details: in vivo
Cholinesterase [7] = target: Cholinesterase (Mus musculus, UniProt Q03311); experiment: Inhibition of BuChE in Swiss mouse liver homogenate by Ellman's assay; format: tissue-based
Outline: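 Swiss mouse livers from 8-week-old males were washed in ice-cold 0.2 M potassium phosphate, pH 7.6, then homogenized 1:10 w/v in 0.1 M phosphate, pH 7.6. Homogenates were spun at 1000 g, 4 °C, 15 min. Compounds were made up in 0.2 M phosphate, pH 7.6. Activity was read by modified Ellman's method, with protein by Lowry. IC50 came from dose-response, triplicate means ± SD.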

Mus musculus = experiment: In vivo inhibition of BuChE in Swiss mouse liver at 3 to 6 mg/kg, iv by Ellman's assay; format: functional, organism-based
Acetylcholinesterase [8] = target: T2, Acetylcholinesterase (Mus musculus, UniProt P21836); experiment: Inhibition of AChE in Swiss mouse liver homogenate using acetylthiocholine iodide as substrate by Ellman's assay
T2 sequence (P21836 whole entry): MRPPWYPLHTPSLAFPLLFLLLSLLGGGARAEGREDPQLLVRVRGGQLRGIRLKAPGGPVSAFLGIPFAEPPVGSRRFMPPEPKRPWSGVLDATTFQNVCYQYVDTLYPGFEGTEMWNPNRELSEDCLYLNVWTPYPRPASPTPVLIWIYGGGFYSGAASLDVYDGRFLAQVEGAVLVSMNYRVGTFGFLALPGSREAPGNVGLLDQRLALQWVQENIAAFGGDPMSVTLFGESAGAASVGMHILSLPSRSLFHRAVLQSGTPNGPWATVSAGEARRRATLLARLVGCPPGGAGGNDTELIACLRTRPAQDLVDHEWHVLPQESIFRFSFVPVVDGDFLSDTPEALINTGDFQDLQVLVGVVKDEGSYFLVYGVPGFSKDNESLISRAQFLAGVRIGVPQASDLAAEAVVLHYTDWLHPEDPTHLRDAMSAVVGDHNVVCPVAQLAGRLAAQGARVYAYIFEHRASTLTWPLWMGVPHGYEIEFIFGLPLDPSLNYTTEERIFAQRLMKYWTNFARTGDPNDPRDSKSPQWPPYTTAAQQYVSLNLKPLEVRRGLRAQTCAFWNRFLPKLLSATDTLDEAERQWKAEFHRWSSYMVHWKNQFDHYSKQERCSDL

[9] = target: Cholinesterase (Equus caballus) (UniProt P81908); experiment: Competitive inhibition of equine BuChE by Cornish-Bowden analysis
[10] = Acute toxicity in iv dosed Swiss mouse; details: in vivo
Artemia salina [11] = experiment: Toxicity against Artemia salina larvae assessed as larval mortality after 24 hrs; format: organism-based; details: in vivo
Outline: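 A. salina nauplii were run per the Artoxkit M protocol: samples in saline were diluted 1:10 into saline medium, 10 larvae per well. Plates were held 24 h at 25 °C, and dead nauplii were counted by stereomicroscope. There were nine repeats per concentration, and LC50 came from dose-response. Negative controls were saline with and without 5% DMSO; potassium dichromate positive control ran 3.125–150 μg mL-1.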

Artemia salina [12] = experiment: Toxicity against Artemia salina larvae assessed as larval mortality at 100 ug/mL after 24 hrs relative to control; format: organism-based; details: in vivo

Chain of Acetylcholinesterase (Electrophorus electricus, UniProt O42275) (O42275 whole entry): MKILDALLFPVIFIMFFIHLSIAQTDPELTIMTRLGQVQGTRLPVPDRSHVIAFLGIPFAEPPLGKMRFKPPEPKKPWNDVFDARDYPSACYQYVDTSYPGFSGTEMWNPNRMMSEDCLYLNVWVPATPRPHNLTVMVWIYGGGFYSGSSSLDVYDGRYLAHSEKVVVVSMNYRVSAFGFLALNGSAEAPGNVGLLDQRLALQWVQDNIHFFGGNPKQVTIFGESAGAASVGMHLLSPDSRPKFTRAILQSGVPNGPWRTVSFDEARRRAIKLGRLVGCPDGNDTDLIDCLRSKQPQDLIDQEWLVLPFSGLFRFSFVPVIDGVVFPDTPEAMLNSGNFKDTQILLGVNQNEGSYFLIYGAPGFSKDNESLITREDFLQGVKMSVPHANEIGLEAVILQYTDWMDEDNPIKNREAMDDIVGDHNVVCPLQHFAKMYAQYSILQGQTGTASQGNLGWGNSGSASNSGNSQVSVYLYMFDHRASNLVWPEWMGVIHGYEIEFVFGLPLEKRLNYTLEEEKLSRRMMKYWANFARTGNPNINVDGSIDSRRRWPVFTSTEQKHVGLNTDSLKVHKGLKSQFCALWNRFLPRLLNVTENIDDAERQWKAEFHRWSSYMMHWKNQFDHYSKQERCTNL
T1 sequence (P81908 whole entry): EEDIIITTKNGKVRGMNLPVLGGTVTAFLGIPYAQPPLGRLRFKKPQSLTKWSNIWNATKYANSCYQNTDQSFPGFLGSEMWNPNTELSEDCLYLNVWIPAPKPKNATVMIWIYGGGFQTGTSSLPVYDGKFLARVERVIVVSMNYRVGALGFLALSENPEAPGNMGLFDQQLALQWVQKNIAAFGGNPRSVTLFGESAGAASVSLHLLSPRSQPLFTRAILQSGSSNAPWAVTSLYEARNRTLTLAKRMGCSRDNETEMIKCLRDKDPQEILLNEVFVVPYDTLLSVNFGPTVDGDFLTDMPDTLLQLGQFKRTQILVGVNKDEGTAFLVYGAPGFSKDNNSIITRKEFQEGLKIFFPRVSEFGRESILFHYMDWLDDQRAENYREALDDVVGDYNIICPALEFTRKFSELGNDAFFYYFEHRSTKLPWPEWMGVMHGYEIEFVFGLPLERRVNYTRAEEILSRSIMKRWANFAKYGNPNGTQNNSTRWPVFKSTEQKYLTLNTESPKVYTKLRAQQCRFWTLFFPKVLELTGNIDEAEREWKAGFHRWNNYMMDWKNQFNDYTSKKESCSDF
Chain of Cholinesterase (Mus musculus, UniProt Q03311) (Q03311 whole entry): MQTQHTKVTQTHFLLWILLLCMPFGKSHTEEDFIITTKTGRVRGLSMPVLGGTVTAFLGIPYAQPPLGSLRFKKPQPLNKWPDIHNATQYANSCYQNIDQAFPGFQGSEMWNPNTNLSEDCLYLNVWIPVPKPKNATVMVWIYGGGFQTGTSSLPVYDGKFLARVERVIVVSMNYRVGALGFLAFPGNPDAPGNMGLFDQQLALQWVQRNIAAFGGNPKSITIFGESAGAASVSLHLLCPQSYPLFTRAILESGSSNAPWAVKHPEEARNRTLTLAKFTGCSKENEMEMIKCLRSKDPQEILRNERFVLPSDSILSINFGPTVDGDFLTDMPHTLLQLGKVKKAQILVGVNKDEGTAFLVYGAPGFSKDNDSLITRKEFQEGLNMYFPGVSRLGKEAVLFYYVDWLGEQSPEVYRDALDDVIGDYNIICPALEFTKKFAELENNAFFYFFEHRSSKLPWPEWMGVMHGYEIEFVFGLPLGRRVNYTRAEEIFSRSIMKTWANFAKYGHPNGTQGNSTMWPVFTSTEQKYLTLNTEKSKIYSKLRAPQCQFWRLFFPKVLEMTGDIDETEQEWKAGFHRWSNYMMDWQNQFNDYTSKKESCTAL
Chain of Cholinesterase (Equus caballus) (P81908 whole entry): as the sequence (P81908 whole entry) above

Row | Compound | IC50 (Acetylcholinesterase [1]) | IC50 (Cholinesterase [3]) | mortality at 24 h, 1000 ug/mL [5] | inhibition (Mus musculus) | further results
1 | O=C1N(CC2CCN(Cc3ccccc3)CC2)c2ccccc2C1(O)c1ccccc1 (racemic) | 193 µM | – | – | – | IC50 (Cholinesterase [2]): 6.61 µM
2 | Cl.O=C1N(CC2CCNCC2)c2ccccc2C1(O)c1ccccc1 (racemic) | 500 µM | 18.3 µM | 5% | Active | Ki (Cholinesterase [4]): 41 µM; LD50 [6]: 100 mg/kg; IC50 (Cholinesterase [7]): 435 µM; IC50 (Acetylcholinesterase [8]): 565 µM; inhibition [9]: Active
3 | O=C1N(Cc2ccccc2)c2ccccc2C1(O)c1ccccc1 (racemic) | 237 µM | 7.41 µM | – | – | –
4 | COc1cc2c(cc1OC)C(=O)C(CC1CCN(Cc3ccccc3)CC1)C2 (stereo not drawn) [DONEPEZIL] | – | – | 26% | Active | LD50 [10]: 3.7 mg/kg
5 | POTASSIUM DICHROMATE | – | – | – | – | LC50 (Artemia salina [11]): 15.04 µg/mL; Activity (Artemia salina [12]): 100%

Reference: ChEMBL document CHEMBL4308913, “In silico, NMR and pharmacological evaluation of an hydroxyoxindole cholinesterase inhibitor” (Bioorg Med Chem, 2019)
